Results taken from ChEMBL document CHEMBL4342528, “Discovery of a First-in-Class Protein Arginine Methyltransferase 6 (PRMT6) Covalent Inhibitor” (J Med Chem, 2020).
The source made the active and inactive calls. The rule behind the calls is not given here.

Experiments:
[1] = target: T1, Protein arginine N-methyltransferase 6 (Homo sapiens, UniProt Q96LA8); test: Inhibition of human PRMT6 assessed as Kinact/Ki ratio pre-incubated for 1 to 30 mins using [3H]SAM as donor and [3H]methylated biotin-labeled peptide as substrate by scintillation proximity assay
Target sequence in this assay (Q96LA8 whole entry, looked up): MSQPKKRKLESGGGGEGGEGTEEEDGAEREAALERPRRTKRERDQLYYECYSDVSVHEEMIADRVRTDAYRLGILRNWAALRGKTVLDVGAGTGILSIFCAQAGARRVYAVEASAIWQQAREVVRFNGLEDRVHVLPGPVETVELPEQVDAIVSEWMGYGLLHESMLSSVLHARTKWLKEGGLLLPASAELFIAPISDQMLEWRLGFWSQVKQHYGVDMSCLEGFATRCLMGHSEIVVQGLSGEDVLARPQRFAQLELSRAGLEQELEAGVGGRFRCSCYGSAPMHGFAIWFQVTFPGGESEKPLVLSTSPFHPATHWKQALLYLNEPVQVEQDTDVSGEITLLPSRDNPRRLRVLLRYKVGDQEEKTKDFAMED

[2] = target: Histone-lysine N-methyltransferase SETD7 (Homo sapiens) (UniProt Q8WTS6); test: Inhibition of SETD7 (unknown origin) at 50 uM assessed as reduction in incorporation of [3H]-labeled methyl group into biotinylated substrate using [3H-SAM] at 50 uM incubated for 1 hr by scintillation proximity assay relative to control
In short: (§1)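 Panel of 33 methyltransferases (22 PKMTs, 3 DNMTs, 8 PRMTs), each tested at 10 and 50 μM compound. Activity was read as ³H-methyl transfer from ³H-SAM in a radiometric assay done as previously described.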

[3] = target: Histone-lysine N-methyltransferase, H3 lysine-79 specific (Homo sapiens) (UniProt Q8TEK3); test: Inhibition of DOT1L (unknown origin) at 10 uM using [3H-SAM] and nucleosome as substrate incubated for 1 hr by scintillation proximity assay; in short: as §1
[4] = target: T1, Protein arginine N-methyltransferase 6; test: Inhibition of human PRMT6 pre-incubated for 1 to 30 mins using [3H]SAM as donor and [3H]methylated biotin-labeled peptide as substrate by scintillation proximity assay
[5] = target: T1, Protein arginine N-methyltransferase 6; test: Inhibition of PRMT6 (unknown origin) assessed as reduction in incorporation of [3H]-labeled methyl group into biotinylated substrate using [3H-SAM] at 10 uM incubated for 1 hr by scintillation proximity assay; in short: as §1
Target sequence in this assay (Q96LA8 whole entry, looked up): as above

[6] = target: Histone-lysine N-methyltransferase EHMT1 (Homo sapiens) (UniProt Q9H9B1); test: Inhibition of GLP (unknown origin) assessed as reduction in incorporation of [3H]-labeled methyl group into biotinylated substrate using [3H-SAM] at 10 uM incubated for 1 hr by scintillation proximity assay; in short: as §1
[7] = target: T1, Protein arginine N-methyltransferase 6; test: Time dependent inhibition of human PRMT6 pre-incubated for 1 to 30 mins using [3H]SAM as donor and [3H]methylated biotin-labeled peptide as substrate by scintillation proximity assay; conditions: TDE = time-dependent effect
Target sequence in this assay (Q96LA8 whole entry, looked up): as above

[8] = target: Histone-lysine N-methyltransferase KMT5B (Homo sapiens) (UniProt Q4FZB7); test: Inhibition of SUV420H1 (unknown origin) assessed as reduction in incorporation of [3H]-labeled methyl group into biotinylated substrate using [3H-SAM] at 10 uM incubated for 1 hr by scintillation proximity assay
[9] = target: Protein arginine N-methyltransferase 7 (Homo sapiens) (UniProt Q9NVM4); test: Inhibition of PRMT7 (unknown origin) assessed as reduction in incorporation of [3H]-labeled methyl group into biotinylated substrate using [3H-SAM] at 10 uM incubated for 1 hr by scintillation proximity assay; in short: as §1
[10] = target: Histone-lysine N-methyltransferase KMT5C (Homo sapiens) (UniProt Q86Y97); test: Inhibition of SUV420H2 (unknown origin) assessed as reduction in incorporation of [3H]-labeled methyl group into biotinylated substrate using [3H-SAM] at 10 uM incubated for 1 hr by scintillation proximity assay
[11] = target: Protein arginine N-methyltransferase 9 (Homo sapiens) (UniProt Q6P2P2); test: Inhibition of PRMT9 (unknown origin) assessed as reduction in incorporation of [3H]-labeled methyl group into biotinylated substrate using [3H-SAM] at 10 uM incubated for 1 hr by scintillation proximity assay; in short: as §1
[12] = target: T1, Protein arginine N-methyltransferase 6; test: Inhibition of Flag-tagged PRMT6 (unknown origin) expressed in HEK293 cells incubated for 20 hrs assessed as reduction in H3R2me2a levels; format: cell-based
[13] = target: T2, Protein arginine N-methyltransferase 3 (Homo sapiens, UniProt O60678); test: Inhibition of human PRMT3 using [3H]SAM as donor and [3H]methylated biotin-labeled peptide as substrate by scintillation proximity assay
In short: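 Compound titrated into the reaction; 1 h enzyme–compound preincubation stated for PRMT6. Methylated peptide captured on streptavidin/scintillant-coated plates and counted (cpm). IC50 from concentration–response, triplicate, mean ± SD.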
Target sequence in this assay (O60678 whole entry): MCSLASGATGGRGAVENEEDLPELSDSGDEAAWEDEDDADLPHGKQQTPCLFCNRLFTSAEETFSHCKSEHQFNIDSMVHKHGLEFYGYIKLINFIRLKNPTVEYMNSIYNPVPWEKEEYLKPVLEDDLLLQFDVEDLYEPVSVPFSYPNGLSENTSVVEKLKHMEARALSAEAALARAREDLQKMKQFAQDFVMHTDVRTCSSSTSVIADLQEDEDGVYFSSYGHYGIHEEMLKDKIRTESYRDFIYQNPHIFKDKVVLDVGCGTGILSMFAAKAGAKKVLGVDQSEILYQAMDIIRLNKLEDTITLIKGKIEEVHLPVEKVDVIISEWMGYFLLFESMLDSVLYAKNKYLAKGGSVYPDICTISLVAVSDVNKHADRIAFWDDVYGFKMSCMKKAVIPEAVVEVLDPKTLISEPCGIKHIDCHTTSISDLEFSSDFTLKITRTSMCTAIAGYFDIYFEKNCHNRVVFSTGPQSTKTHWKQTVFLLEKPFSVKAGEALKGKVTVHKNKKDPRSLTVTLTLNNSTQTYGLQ

Homo sapiens = species on record: Homo sapiens; test: Selectivity index, ratio of IC50 for human PRMT8 to IC50 for human PRMT6
In short: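 Radiometric SPA: ³H-methyl transfer from ³H-SAM to biotin-labeled peptide, captured on streptavidin/scintillant-coated plate, counts per minute read; substrate and cofactor each at their Km for the enzyme; compound titrated; IC50 from triplicate determinations, mean ± SD.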

[14] = target: Protein arginine N-methyltransferase 8 (Homo sapiens, UniProt Q9NR22); test: Covalent binding affinity to human PRMT8 assessed as covalent adduct. formation at 300 uM pre-incubated for 1 hr by mass spectrometry
In short: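 PRMT protein at 15 μM was incubated 1 h at room temperature with a 20-fold molar excess of inhibitor (300 μM). The reaction was quenched with 0.1% aqueous TFA, separated by HPLC (5–95% acetonitrile in water) and analysed by ESI time-of-flight LC/MS for protein–ligand adduct mass.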

[15] = target: Histone-lysine N-methyltransferase NSD2 (Homo sapiens) (UniProt O96028); test: Inhibition of NSD2 (unknown origin) at 10 uM using [3H-SAM] and nucleosome as substrate incubated for 1 hr by scintillation proximity assay; in short: as §1
[16] = target: N-lysine methyltransferase SMYD2 (Homo sapiens) (UniProt Q9NRG4); test: Inhibition of SMYD2 (unknown origin) assessed as reduction in incorporation of [3H]-labeled methyl group into biotinylated substrate using [3H-SAM] at 10 uM incubated for 1 hr by scintillation proximity assay; in short: as §1
[17] = target: Histone-lysine N-methyltransferase SETD2 (Homo sapiens) (UniProt Q9BYW2); test: Inhibition of SETD2 (unknown origin) assessed as reduction in incorporation of [3H]-labeled methyl group into biotinylated substrate using [3H-SAM] at 10 uM incubated for 1 hr by scintillation proximity assay; in short: as §1
[18] = target: DNA (cytosine-5)-methyltransferase 1 (Homo sapiens) (UniProt P26358); test: Inhibition of DNMT1 (unknown origin) at 10 uM using double-stranded DNA substrate using [3H-SAM] incubated for 1 hr by scintillation proximity assay; in short: as §1
[19] = target: Histone-lysine N-methyltransferase SMYD3 (Homo sapiens) (UniProt Q9H7B4); test: Inhibition of SMYD3 (unknown origin) assessed as reduction in incorporation of [3H]-labeled methyl group into biotinylated substrate using [3H-SAM] at 10 uM incubated for 1 hr by scintillation proximity assay; in short: as §1
[20] = target: T2, Protein arginine N-methyltransferase 3; test: Inhibition of PRMT3 (unknown origin) expressed in HEK293T cells were co-transfected with GFP-tagged histone H4 peptide assessed as reduction in H4R3 arginine asymmetric dimethylation at 0.2 to 20 uM incubated for 20 hrs; format: cell-based
[21] = target: Histone-lysine N-methyltransferase 2A (Homo sapiens) (UniProt Q03164); test: Inhibition of MLL1 (unknown origin) assessed as reduction in incorporation of [3H]-labeled methyl group into biotinylated substrate using [3H-SAM] at 10 uM incubated for 1 hr by scintillation proximity assay; in short: as §1

Sequence of Histone-lysine N-methyltransferase SMYD3 (Homo sapiens) (Q9H7B4 whole entry): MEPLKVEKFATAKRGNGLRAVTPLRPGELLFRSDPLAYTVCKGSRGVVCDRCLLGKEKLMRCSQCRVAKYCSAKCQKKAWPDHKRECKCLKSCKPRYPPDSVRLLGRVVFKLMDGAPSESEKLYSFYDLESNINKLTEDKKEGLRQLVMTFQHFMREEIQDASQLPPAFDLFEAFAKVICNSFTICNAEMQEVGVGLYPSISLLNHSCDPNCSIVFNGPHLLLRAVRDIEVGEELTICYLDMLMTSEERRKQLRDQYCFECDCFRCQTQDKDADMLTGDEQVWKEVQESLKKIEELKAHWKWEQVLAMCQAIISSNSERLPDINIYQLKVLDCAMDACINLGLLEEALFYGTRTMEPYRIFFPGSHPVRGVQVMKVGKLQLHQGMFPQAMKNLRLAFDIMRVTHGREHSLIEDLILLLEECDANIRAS
Sequence of Protein arginine N-methyltransferase 7 (Homo sapiens) (Q9NVM4 whole entry): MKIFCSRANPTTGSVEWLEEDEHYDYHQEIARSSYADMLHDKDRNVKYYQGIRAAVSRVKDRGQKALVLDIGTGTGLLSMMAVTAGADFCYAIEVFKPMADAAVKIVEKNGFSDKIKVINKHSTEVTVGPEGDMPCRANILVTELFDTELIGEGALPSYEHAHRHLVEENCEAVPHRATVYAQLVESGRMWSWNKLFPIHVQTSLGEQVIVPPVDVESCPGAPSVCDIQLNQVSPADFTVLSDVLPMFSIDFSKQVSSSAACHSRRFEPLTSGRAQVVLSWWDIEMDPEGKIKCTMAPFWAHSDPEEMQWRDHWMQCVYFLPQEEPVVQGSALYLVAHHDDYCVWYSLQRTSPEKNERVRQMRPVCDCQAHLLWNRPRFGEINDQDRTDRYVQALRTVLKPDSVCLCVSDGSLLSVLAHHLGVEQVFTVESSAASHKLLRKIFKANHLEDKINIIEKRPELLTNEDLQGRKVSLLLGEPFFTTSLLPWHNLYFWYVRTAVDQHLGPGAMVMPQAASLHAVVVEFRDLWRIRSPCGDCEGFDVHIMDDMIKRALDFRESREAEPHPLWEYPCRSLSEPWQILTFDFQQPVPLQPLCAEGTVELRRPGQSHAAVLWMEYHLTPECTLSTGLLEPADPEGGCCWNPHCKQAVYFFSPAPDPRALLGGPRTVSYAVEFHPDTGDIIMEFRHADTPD
Sequence of Histone-lysine N-methyltransferase EHMT1 (Homo sapiens) (Q9H9B1 whole entry): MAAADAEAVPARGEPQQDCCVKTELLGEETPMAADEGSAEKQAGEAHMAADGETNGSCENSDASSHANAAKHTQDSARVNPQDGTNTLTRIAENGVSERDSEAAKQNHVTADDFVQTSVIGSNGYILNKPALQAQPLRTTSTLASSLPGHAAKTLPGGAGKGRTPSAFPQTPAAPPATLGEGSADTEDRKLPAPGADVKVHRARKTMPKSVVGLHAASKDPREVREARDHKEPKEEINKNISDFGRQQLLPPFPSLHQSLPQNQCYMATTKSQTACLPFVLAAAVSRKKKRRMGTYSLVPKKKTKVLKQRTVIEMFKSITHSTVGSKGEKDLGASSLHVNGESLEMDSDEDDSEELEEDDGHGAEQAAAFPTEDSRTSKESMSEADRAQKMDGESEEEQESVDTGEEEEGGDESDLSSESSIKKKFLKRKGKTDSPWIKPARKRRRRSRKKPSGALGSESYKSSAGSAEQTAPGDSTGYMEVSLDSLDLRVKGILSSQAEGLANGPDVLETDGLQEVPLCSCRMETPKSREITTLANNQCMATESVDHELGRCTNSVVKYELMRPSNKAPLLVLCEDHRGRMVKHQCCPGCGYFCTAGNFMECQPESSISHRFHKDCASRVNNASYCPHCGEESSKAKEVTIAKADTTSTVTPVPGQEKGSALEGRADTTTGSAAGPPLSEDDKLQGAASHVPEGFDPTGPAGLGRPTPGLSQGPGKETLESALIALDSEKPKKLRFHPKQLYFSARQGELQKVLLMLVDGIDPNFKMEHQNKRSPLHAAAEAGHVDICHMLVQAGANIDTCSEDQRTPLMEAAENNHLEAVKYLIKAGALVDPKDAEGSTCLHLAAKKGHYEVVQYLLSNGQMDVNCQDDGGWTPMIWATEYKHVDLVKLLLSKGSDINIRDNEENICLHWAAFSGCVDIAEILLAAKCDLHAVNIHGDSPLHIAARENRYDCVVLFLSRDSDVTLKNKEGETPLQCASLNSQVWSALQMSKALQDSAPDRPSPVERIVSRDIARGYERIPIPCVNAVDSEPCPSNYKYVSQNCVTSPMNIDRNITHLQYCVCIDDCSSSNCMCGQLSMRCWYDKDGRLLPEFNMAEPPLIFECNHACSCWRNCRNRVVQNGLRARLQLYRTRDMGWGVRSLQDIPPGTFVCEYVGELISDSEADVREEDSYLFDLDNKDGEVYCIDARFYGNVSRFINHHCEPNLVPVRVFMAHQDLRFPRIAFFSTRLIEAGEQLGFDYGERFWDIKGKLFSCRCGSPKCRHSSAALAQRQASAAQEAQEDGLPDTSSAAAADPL
Sequence of DNA (cytosine-5)-methyltransferase 1 (Homo sapiens) (P26358 whole entry): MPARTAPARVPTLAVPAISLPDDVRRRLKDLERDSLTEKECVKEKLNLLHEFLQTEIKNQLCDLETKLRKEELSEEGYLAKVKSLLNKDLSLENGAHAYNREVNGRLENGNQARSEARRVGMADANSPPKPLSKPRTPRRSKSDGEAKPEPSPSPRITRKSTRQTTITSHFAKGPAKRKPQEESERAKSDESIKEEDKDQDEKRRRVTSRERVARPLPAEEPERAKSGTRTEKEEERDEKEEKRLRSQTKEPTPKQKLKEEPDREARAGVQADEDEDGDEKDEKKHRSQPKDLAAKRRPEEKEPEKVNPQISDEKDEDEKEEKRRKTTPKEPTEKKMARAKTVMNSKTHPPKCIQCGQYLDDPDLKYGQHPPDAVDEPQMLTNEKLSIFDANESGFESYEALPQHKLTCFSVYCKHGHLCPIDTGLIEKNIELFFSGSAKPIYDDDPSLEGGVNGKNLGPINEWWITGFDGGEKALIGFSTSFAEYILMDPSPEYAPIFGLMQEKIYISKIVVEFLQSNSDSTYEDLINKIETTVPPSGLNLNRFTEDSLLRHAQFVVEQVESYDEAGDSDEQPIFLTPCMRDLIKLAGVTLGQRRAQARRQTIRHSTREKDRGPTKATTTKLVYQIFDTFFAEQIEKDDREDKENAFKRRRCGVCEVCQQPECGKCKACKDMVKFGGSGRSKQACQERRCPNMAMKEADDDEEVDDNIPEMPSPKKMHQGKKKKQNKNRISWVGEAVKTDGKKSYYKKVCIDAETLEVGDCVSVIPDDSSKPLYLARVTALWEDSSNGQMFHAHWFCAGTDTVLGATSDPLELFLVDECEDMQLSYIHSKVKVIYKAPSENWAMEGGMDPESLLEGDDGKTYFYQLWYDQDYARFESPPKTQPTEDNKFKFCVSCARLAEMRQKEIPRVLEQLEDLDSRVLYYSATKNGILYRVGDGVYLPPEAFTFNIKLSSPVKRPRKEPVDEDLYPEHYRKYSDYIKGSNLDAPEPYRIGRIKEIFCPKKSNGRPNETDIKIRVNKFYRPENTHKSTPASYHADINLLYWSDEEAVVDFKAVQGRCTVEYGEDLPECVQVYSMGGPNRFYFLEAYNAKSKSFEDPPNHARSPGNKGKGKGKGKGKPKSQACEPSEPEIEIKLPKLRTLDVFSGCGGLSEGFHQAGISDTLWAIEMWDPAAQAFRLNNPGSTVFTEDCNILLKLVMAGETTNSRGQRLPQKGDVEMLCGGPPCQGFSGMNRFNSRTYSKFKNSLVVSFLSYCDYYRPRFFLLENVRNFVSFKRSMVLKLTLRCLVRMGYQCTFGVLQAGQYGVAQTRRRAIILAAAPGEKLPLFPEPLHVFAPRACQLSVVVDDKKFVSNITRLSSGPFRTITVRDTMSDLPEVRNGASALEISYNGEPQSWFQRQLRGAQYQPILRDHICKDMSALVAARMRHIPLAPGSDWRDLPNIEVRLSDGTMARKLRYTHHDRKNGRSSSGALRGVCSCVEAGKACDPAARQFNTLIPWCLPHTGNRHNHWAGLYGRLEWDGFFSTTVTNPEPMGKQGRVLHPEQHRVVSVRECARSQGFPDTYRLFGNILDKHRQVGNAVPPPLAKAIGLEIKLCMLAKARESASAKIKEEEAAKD

What does the source list for `C=CC(=O)Nc1cccc(-c2c[nH]cc2CN(C)CCN)c1`?
Ratio [1]: 8.3 ×10⁴ /M/s; inhibition [2]: > 50%; inhibition [3]: inactive; Ki [4]: 16 nM; Kinact [4]: 0.08 min⁻¹; inhibition [5]: > 90%; inhibition [6]: inactive; inhibition [7]: Tde; inhibition [8]: inactive; inhibition [9]: inactive; inhibition [10]: inactive; inhibition [11]: inactive; IC50 [12]: 1300 nM; inhibition [12]: Dose-dependent effect; IC50 [13]: 3 µM; Ratio IC50 (Homo sapiens): 6; Activity [14]: inactive; inhibition [15]: inactive; inhibition [16]: inactive; inhibition [17]: inactive; inhibition [18]: inactive; inhibition [19]: inactive; inhibition [20]: inactive; inhibition [21]: inactive
